Converted amounts (≈) assume the structure as drawn. The source made the active and inactive calls. The rule behind the calls is not given here.
system: not listed separately; assay: Half life in rat liver microsomes at […] by HPLC-PDA analysis; format: ADME, Microsome; conditions: not given

SMILES	half-life
CCO[C@H]1O[C@@H]2O[C@@]3(C)CC[C@H]4[C@H](C)CC[C@@H]([C@H]1C)[C@@]24OO3 [ARTEMOTIL]	47.4 min
C=C(c1ccc(Cl)cc1)[C@H]1OOC2(CCCCC2)O[C@@H]1c1ccc(Cl)cc1 (relative stereo)	23 min

system: not listed separately; assay: Metabolic stability in rat liver microsomes at […] after 30 mins by HPLC-PDA analysis; format: ADME, Microsome; conditions: read-out: Stability

SMILES	remaining at 0.5 h
CCO[C@H]1O[C@@H]2O[C@@]3(C)CC[C@H]4[C@H](C)CC[C@@H]([C@H]1C)[C@@]24OO3 [ARTEMOTIL]	50%

system: Plasmodium yoelii nigeriensis; assay: Antimalarial activity against chloroquine, mefloquine and halofantrine-resistant Plasmodium yoelii nigeriensis infected in Swiss mouse assessed as protection against parasite-induced mortality at 12 mg/kg, po administered for 4 days measured on day 28; format: functional, organism-based; set-up: dose 12 mg/kg; conditions: not given
How it was run: (§1)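 Peters 4-day test in Swiss mice infected with multidrug-resistant P. yoelii nigeriensis. Groups of 5 mice were dosed once daily for 4 days at the stated mg/kg, oral or i.m. Mice were followed to day 28. Protection is the percentage of treated mice surviving to day 28, read from the alive/total count per group.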

SMILES	Activity
C=C(c1ccc(Cl)cc1)[C@H]1OOC2(CCCCC2)O[C@@H]1c1ccc(Cl)cc1 (relative stereo)	inactive

system: not listed separately; assay: Inhibition of CYP3A in rat liver microsome using testosterone as substrate by HPLC-PDA analysis; format: ADME, microsomes; conditions: not given

SMILES	IC50
CCO[C@H]1O[C@@H]2O[C@@]3(C)CC[C@H]4[C@H](C)CC[C@@H]([C@H]1C)[C@@]24OO3 [ARTEMOTIL]	> 100 µM

system: not listed separately; assay: Distribution coefficient, log D of the compound at pH 7.4 by HPLC-PDA analysis; format: physicochemical; conditions: octanol/water

SMILES	logD
CCO[C@H]1O[C@@H]2O[C@@]3(C)CC[C@H]4[C@H](C)CC[C@@H]([C@H]1C)[C@@]24OO3 [ARTEMOTIL]	3.6
C=C(c1ccc(Cl)cc1)[C@H]1OOC2(CCCCC2)O[C@@H]1c1ccc(Cl)cc1 (relative stereo)	4.23

biological target: T1, Cytochrome P450 2C11 (Rattus norvegicus, UniProt P08683); assay: Inhibition of CYP2C11 in rat liver microsome using diclofenac as substrate by HPLC-PDA analysis; format: ADME, microsomes; conditions: not given
T1 sequence (P08683 whole entry): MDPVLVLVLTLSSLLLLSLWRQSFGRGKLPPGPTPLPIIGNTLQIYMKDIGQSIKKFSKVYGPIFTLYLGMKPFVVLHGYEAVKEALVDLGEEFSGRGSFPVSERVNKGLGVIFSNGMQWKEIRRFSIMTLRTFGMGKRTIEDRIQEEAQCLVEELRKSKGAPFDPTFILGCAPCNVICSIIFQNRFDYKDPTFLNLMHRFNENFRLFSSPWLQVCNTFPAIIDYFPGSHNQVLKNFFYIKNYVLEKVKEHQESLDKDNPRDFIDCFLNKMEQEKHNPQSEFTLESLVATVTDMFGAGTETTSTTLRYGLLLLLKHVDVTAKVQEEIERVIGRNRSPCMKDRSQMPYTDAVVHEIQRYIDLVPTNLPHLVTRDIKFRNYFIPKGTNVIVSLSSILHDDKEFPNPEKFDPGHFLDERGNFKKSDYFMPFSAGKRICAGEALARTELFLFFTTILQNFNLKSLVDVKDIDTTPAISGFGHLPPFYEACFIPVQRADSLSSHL

SMILES	IC50
CCO[C@H]1O[C@@H]2O[C@@]3(C)CC[C@H]4[C@H](C)CC[C@@H]([C@H]1C)[C@@]24OO3 [ARTEMOTIL]	> 100 µM

biological target: T2, Cytochrome P450 1A2 (Rattus norvegicus, UniProt P04799); assay: Inhibition of CYP1A2 in rat liver microsome using phenacetin as substrate by HPLC-PDA analysis; format: ADME, microsomes; conditions: not given
T2 sequence (P04799 whole entry): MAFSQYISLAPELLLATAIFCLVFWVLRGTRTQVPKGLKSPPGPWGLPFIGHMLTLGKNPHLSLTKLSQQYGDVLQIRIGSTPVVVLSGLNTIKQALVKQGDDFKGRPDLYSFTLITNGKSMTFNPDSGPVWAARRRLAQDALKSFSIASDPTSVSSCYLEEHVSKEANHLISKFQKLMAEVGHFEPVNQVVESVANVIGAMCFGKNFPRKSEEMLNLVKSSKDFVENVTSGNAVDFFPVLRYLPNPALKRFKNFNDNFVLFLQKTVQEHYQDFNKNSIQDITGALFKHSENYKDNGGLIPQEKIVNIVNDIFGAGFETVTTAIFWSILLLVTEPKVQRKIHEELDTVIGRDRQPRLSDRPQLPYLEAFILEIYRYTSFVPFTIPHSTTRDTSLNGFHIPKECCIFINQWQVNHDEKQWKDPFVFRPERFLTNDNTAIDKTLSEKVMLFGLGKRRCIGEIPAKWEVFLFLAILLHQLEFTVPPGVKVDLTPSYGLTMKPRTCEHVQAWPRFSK

SMILES	IC50
CCO[C@H]1O[C@@H]2O[C@@]3(C)CC[C@H]4[C@H](C)CC[C@@H]([C@H]1C)[C@@]24OO3 [ARTEMOTIL]	> 100 µM

system: Plasmodium yoelii nigeriensis; assay: Antimalarial activity against chloroquine, mefloquine and halofantrine-resistant Plasmodium yoelii nigeriensis infected in Swiss mouse assessed as suppression of parasitemia at 48 mg/kg, po administered for 4 days measured on day 4; format: functional; conditions: 96 h
How it was run: (§2)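 Swiss mice infected with multidrug-resistant P. yoelii nigeriensis were treated by the Peters procedure: 5 per group, dosed daily for 4 days, oral or i.m. Parasitaemia was read on day 4 against an untreated control group. Suppression = [(c − t)/c] × 100, where c is control and t is treated parasitaemia. 100% means parasites were below the detection limit.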

SMILES	inhibition in vivo at 48 mg/kg
C=C(c1ccc(Br)cc1)[C@H]1OOC2(CCCC2)O[C@@H]1c1ccc(Br)cc1 (relative stereo)	100%
CCO[C@H]1O[C@@H]2O[C@@]3(C)CC[C@H]4[C@H](C)CC[C@@H]([C@H]1C)[C@@]24OO3 [ARTEMOTIL]	100%
C=C(c1ccc(C)cc1)[C@H]1OOC2(CCCCC2)O[C@@H]1c1ccc(C)cc1 (relative stereo)	89.4%

biological target: T3, Cytochrome P450 2D4 (Rattus norvegicus, UniProt Q64680); assay: Inhibition of CYP2D4 in rat liver microsome using dextromethorphan as substrate by HPLC-PDA analysis; format: ADME, microsomes; conditions: not given
T3 sequence (Q64680 whole entry): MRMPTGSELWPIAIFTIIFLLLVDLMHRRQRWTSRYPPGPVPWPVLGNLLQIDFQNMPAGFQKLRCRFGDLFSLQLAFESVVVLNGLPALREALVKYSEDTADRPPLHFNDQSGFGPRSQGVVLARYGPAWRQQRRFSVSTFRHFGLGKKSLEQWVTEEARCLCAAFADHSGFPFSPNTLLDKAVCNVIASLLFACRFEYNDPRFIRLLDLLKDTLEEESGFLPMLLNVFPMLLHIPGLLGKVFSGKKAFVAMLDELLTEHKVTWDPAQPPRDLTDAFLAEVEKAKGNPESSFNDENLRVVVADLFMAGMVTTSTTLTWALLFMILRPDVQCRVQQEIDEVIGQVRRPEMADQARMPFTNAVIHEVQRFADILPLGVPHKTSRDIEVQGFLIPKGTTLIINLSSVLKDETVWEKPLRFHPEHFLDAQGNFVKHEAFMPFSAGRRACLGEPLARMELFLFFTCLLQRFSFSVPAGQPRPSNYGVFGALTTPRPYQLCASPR

SMILES	IC50
CCO[C@H]1O[C@@H]2O[C@@]3(C)CC[C@H]4[C@H](C)CC[C@@H]([C@H]1C)[C@@]24OO3 [ARTEMOTIL]	> 100 µM

system: Plasma; assay: Fraction unbound in rat plasma at 10 uM by ultra-filtration method; format: ADME, cell-free; conditions: not given

SMILES	Fu
CCO[C@H]1O[C@@H]2O[C@@]3(C)CC[C@H]4[C@H](C)CC[C@@H]([C@H]1C)[C@@]24OO3 [ARTEMOTIL]	1%
C=C(c1ccc(Cl)cc1)[C@H]1OOC2(CCCCC2)O[C@@H]1c1ccc(Cl)cc1 (relative stereo)	0.8%

system: Plasmodium yoelii nigeriensis; assay: Antimalarial activity against chloroquine, mefloquine and halofantrine-resistant Plasmodium yoelii nigeriensis infected in Swiss mouse assessed as protection against parasite-induced mortality at 24 mg/kg, po administered for 4 days measured on day 28; format: functional; conditions: not given; how it was run: as §1

SMILES	Activity
C=C(c1ccc(Br)cc1)[C@H]1OOC2(CCCC2)O[C@@H]1c1ccc(Br)cc1 (relative stereo)	inactive
CCO[C@H]1O[C@@H]2O[C@@]3(C)CC[C@H]4[C@H](C)CC[C@@H]([C@H]1C)[C@@]24OO3 [ARTEMOTIL]	20%
C=C(c1ccc(Cl)cc1)[C@H]1OOC2(CCCCC2)O[C@@H]1c1ccc(Cl)cc1 (relative stereo)	100%
C=C(c1ccc(C)cc1)[C@H]1OOC2(CCCCC2)O[C@@H]1c1ccc(C)cc1 (relative stereo)	inactive

system: not listed separately; assay: Intrinsic clearance in rat liver microsomes at […] by HPLC-PDA analysis; format: ADME, Microsome; conditions: read-out: CLH

SMILES	microsomal CLint
CCO[C@H]1O[C@@H]2O[C@@]3(C)CC[C@H]4[C@H](C)CC[C@@H]([C@H]1C)[C@@]24OO3 [ARTEMOTIL]	36.6 µL/min/mg
C=C(c1ccc(Cl)cc1)[C@H]1OOC2(CCCCC2)O[C@@H]1c1ccc(Cl)cc1 (relative stereo)	60.3 µL/min/mg

system: Plasmodium yoelii nigeriensis; assay: Antimalarial activity against chloroquine, mefloquine and halofantrine-resistant Plasmodium yoelii nigeriensis infected in Swiss mouse assessed as protection against parasite-induced mortality at 96 mg/kg, im administered for 4 days measured on day 28; format: functional, organism-based; set-up: dose 96 mg/kg; conditions: not given; how it was run: as §1

SMILES	Activity
C=C(c1ccc(Cl)cc1)[C@H]1OOC2(CCCCC2)O[C@@H]1c1ccc(Cl)cc1 (relative stereo)	inactive
C=C(c1ccc(C)cc1)[C@H]1OOC2(CCCCC2)O[C@@H]1c1ccc(C)cc1 (relative stereo)	inactive

system: Plasmodium yoelii nigeriensis; assay: Antimalarial activity against chloroquine, mefloquine and halofantrine-resistant Plasmodium yoelii nigeriensis infected in Swiss mouse assessed as protection against parasite-induced mortality at 48 mg/kg, po administered for 4 days measured on day 28; format: functional; conditions: not given; how it was run: as §1

SMILES	Activity
C=C(c1ccc(Br)cc1)[C@H]1OOC2(CCCC2)O[C@@H]1c1ccc(Br)cc1 (relative stereo)	20%
CCO[C@H]1O[C@@H]2O[C@@]3(C)CC[C@H]4[C@H](C)CC[C@@H]([C@H]1C)[C@@]24OO3 [ARTEMOTIL]	100%
C=C(c1ccc(Cl)cc1)[C@H]1OOC2(CCCCC2)O[C@@H]1c1ccc(Cl)cc1 (relative stereo)	Active
C=C(c1ccc(C)cc1)[C@H]1OOC2(CCCCC2)O[C@@H]1c1ccc(C)cc1 (relative stereo)	inactive

system: Plasmodium yoelii nigeriensis; assay: Antimalarial activity against chloroquine, mefloquine and halofantrine-resistant Plasmodium yoelii nigeriensis infected in Swiss mouse assessed as suppression of parasitemia at 12 mg/kg, po administered for 4 days measured on day 4; format: functional; conditions: 96 h; how it was run: as §2

SMILES	inhibition in vivo at 12 mg/kg
C=C(c1ccc(Cl)cc1)[C@H]1OOC2(CCCCC2)O[C@@H]1c1ccc(Cl)cc1 (relative stereo)	100%

system: Plasmodium yoelii nigeriensis; assay: Antimalarial activity against chloroquine, mefloquine and halofantrine-resistant Plasmodium yoelii nigeriensis infected in Swiss mouse assessed as suppression of parasitemia at 96 mg/kg, po administered for 4 days measured on day 4; format: functional; conditions: 96 h; how it was run: as §2

SMILES	inhibition in vivo at 96 mg/kg
C=C(c1ccc(Cl)cc1)[C@H]1OOC2(CCCCC2)O[C@@H]1c1ccc(Cl)cc1 (relative stereo)	100%

system: Plasmodium yoelii nigeriensis; assay: Antimalarial activity against chloroquine, mefloquine and halofantrine-resistant Plasmodium yoelii nigeriensis infected in Swiss mouse assessed as suppression of parasitemia at 96 mg/kg, im administered for 4 days measured on day 4; format: functional; conditions: 96 h, route intramuscular; how it was run: as §2

SMILES	inhibition in vivo at 96 mg/kg
C=C(c1ccc(Cl)cc1)[C@H]1OOC2(CCCCC2)O[C@@H]1c1ccc(Cl)cc1 (relative stereo)	3.45%
C=C(c1ccc(C)cc1)[C@H]1OOC2(CCCCC2)O[C@@H]1c1ccc(C)cc1 (relative stereo)	16.6%

system: Plasmodium yoelii nigeriensis; assay: Antimalarial activity against chloroquine, mefloquine and halofantrine-resistant Plasmodium yoelii nigeriensis infected in Swiss mouse assessed as suppression of parasitemia at 24 mg/kg, po administered for 4 days measured on day 4; format: functional; conditions: 96 h; how it was run: as §2

SMILES	inhibition in vivo at 24 mg/kg
C=C(c1ccc(Br)cc1)[C@H]1OOC2(CCCC2)O[C@@H]1c1ccc(Br)cc1 (relative stereo)	98.6%
CCO[C@H]1O[C@@H]2O[C@@]3(C)CC[C@H]4[C@H](C)CC[C@@H]([C@H]1C)[C@@]24OO3 [ARTEMOTIL]	100%
C=C(c1ccc(Cl)cc1)[C@H]1OOC2(CCCCC2)O[C@@H]1c1ccc(Cl)cc1 (relative stereo)	100%
C=C(c1ccc(C)cc1)[C@H]1OOC2(CCCCC2)O[C@@H]1c1ccc(C)cc1 (relative stereo)	49.6%

system: not listed separately; assay: Effective permeability coefficient of the compound in Sprague-Dawley rat intestine at 10 uM by In-situ single pass intestinal perfusion technique; format: ADME, tissue-based; conditions: other: in situ single pass intestinal perfusion, read-out: Peff

SMILES	Papp at 10 µM
C=C(c1ccc(Cl)cc1)[C@H]1OOC2(CCCCC2)O[C@@H]1c1ccc(Cl)cc1 (relative stereo)	113 ×10⁻⁶ cm/s

system: not listed separately; assay: Solubility of the compound in distilled water after 24 hrs by shake flask method; format: physicochemical; conditions: buffer, 24 h

SMILES	solubility
CCO[C@H]1O[C@@H]2O[C@@]3(C)CC[C@H]4[C@H](C)CC[C@@H]([C@H]1C)[C@@]24OO3 [ARTEMOTIL]	Insoluble

same assay, conditions: distilled water

SMILES	solubility thermodynamic at 24 h
C=C(c1ccc(Cl)cc1)[C@H]1OOC2(CCCCC2)O[C@@H]1c1ccc(Cl)cc1 (relative stereo)	13 µM (≈ 5.27 µg/mL)

Reference: ChEMBL document CHEMBL2321792, “Synthesis and antimalarial activity of 3,3-spiroanellated 5,6-disubstituted 1,2,4-trioxanes” (ACS Med Chem Lett, 2013)
